The values below come from ChEMBL document CHEMBL3259598, “Lignan dicarboxylates and terpenoids from the flower buds of Cananga odorata and their inhibitory effects on melanogenesis” (J Nat Prod, 2014).

The structures appear in SMILES notation.

The inhibition is the relative decrease from the control value, in per cent. One may read the IC50 as the point on the concentration scale where inhibition reaches its midpoint.

The nature of data set [1]: Cytotoxicity against mouse B16-4A5 cells assessed as viable cells at 10 uM after 72 hrs by WST-8 assay. Conditions: read-out: Activity. The data set is classed as cell-based. The method in brief:
(§1)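 B16 melanoma 4A5 cells (DMEM, 4.5 g/L glucose, 10% FBS, 37 °C, 5% CO2) seeded at 5.0 × 10^4 cells/well in 96-well plates, grown 24 h, then exposed to test compound (DMSO, final 0.1%) for 70 h. After a PBS wash, cells were given DMEM plus WST-8 for 2 h more. Formazan read at 450 nm (reference 655 nm).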

Data set [2] can be described thus: Inhibition of melanogenesis in mouse B16-4A5 cells at 3 uM after 72 hrs by spectrophotometry relative to control. The data set is classed as functional. The conditions noted are these: B16-4A5, 72 h. In short, it runs like this: (§2)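 Murine B16 melanoma 4A5 cells seeded at 2.0 × 10^4 cells/well in 24-well plates and cultured 24 h, then given test compound (DMSO, final 0.1%) plus 1 mM theophylline for 72 h. Cells trypsinized, washed and lysed in 1 M NaOH at 80 °C for 30 min; lysate absorbance read at 405 nm. Inhibition is corrected for cell viability, mean ± SEM (n = 4); IC50 determined graphically.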

Data set [3] in a line: Cytotoxicity against mouse B16-4A5 cells assessed as viable cells at 30 uM after 72 hrs by WST-8 assay. The data set is classed as cell-based. Conditions: read-out: Activity. The method in brief:
as §1

Data set [4] in a line: Inhibition of melanogenesis in mouse B16-4A5 cells at 10 uM after 72 hrs by spectrophotometry relative to control. It is filed as functional. The conditions noted are these: B16-4A5, 72 h. In short, it runs like this: as §2
A short description of data set [5]: Inhibition of melanogenesis in mouse B16-4A5 cells after 72 hrs by spectrophotometry relative to control. The data set is classed as functional, cell-based. In short, it runs like this:
as §2

Data set [6] is described as follows: Inhibition of melanogenesis in mouse B16-4A5 cells at 1 uM after 72 hrs by spectrophotometry relative to control. Conditions: B16-4A5, 72 h. It is filed as functional. The method in brief: as §2
The nature of data set [7]: Inhibition of melanogenesis in mouse B16-4A5 cells at 30 uM after 72 hrs by spectrophotometry relative to control. It is filed as functional. The conditions noted are these: B16-4A5, 72 h. In short, it runs like this: as §2
Data set [8] is described as follows: Inhibition of melanogenesis in mouse B16-4A5 cells at 100 uM after 72 hrs by spectrophotometry relative to control. The data set is classed as functional. Conditions: B16-4A5, 72 h. The method in brief: as §2
Data set [9] in a line: Inhibition of melanogenesis in mouse B16-4A5 cells at 1000 uM after 72 hrs by spectrophotometry relative to control. It is filed as functional. The conditions noted are these: B16-4A5, 72 h. The method in brief: (§3)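 B16 melanoma 4A5 cells were grown in DMEM (4.5 g/L glucose) with 10% FBS and penicillin/streptomycin at 37 °C, 5% CO2, then seeded at 2.0 × 10^4 cells/well. After 24 h, compound (DMSO stock, 0.1% DMSO final) was added with 1 mM theophylline for 72 h. Cells were trypsinized, washed, lysed in 1 M NaOH (80 °C, 30 min) and read at 405 nm. Inhibition was corrected for WST-8 viability; mean ± SEM, n = 4.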

A short description of data set [10]: Inhibition of melanogenesis in mouse B16-4A5 cells at 300 uM after 72 hrs by spectrophotometry relative to control. The data set is classed as functional. The conditions noted are these: B16-4A5, 72 h. In short, it runs like this:
as §3

Setting [11] is: Mus musculus, B16-4A5, 72 h, read-out: IC50.

As to `CC1(C)C[C@H](OC(=O)c2ccccc2)[C@@]23CC[C@@H](O)[C@@](C)(CC[C@H]12)C3`, the viability at 72 h, 10 µM in [1] was 75.9%. Besides, the inhibition at 3 µM in data set [2] was 40.2%. Also, the viability at 72 h, 30 µM in [3] was determined as 7.9%. In addition, the inhibition at 10 µM in [4] was 66.7%. Further, the IC50 in data set [5] (setting [11]) amounted to 3 µM. Moreover, in [6], the inhibition at 1 µM came to 45.3%.

Turning to `O=C(OC[C@H]1CC[C@](CO)(CCO)[C@@H](O)C1)C(=C/c1ccc(O)cc1)/C(=C\c1ccc(O)c(O)c1)C(=O)OC[C@H]1CC[C@](CO)(CCO)[C@@H](O)C1`, the inhibition at 30 µM in data set [7] was 49.8%. Also, the inhibition at 3 µM in data set [2] was 45%. Moreover, in data set [3], the viability at 72 h, 30 µM was above 95.2%. For the same compound, the inhibition at 10 µM in data set [4] was 59%. Further, the inhibition at 100 µM in data set [8] came to 44.2%. Besides, the IC50 in data set [5] (setting [11]) turned out to be 5 µM. Besides, the inhibition at 1 µM in data set [6] amounted to 36.1%.

Turning to `COc1ccc(/C=C(C(=O)OC[C@H]2CC[C@](CO)(CCO)[C@@H](O)C2)\C(=C/c2ccc(OC)c(OC)c2)C(=O)OC[C@H]2CC[C@](CO)(CCO)[C@@H](O)C2)cc1`, the inhibition at 30 µM in data set [7] is -19.9%. In addition, the viability at 72 h, 10 µM in data set [1] amounted to 82%. Also, the inhibition at 3 µM in [2] is 24.1%. In addition, in [3], the viability at 72 h, 30 µM is 68.8%. The inhibition at 10 µM in data set [4] was found to be 8.1%. In [8], the inhibition at 100 µM was -15.7%. The inhibition at 1 µM in data set [6] came to 34.4%.

Regarding `OCC[C@@]1(CO)CC[C@H](CO)C[C@@H]1O`, the inhibition at 30 µM in data set [7] amounted to 51.6%. In addition, the inhibition at 3 µM in data set [2] came out at 55.1%. In addition, in data set [3], the viability at 72 h, 30 µM was above 95.2%. Besides, in data set [4], the inhibition at 10 µM was determined as 55.9%. Further, in data set [8], the inhibition at 100 µM is 25.6%. For the same compound, in data set [5] (setting [11]), the IC50 came out at 2 µM. For the same compound, the inhibition at 1 µM in data set [6] worked out at 45%.

Turning to `CC(C)[C@@H]1CC[C@@]2(C)[C@H](O)CCC(C=O)=C[C@@H]12` [APHANAMOL II], the inhibition at 30 µM in data set [7] is 28.3%. Moreover, the inhibition at 3 µM in data set [2] was determined as 34.3%. Further, the viability at 72 h, 30 µM in data set [3] is above 74.5%. Besides, the inhibition at 10 µM in [4] worked out at 32.9%. The inhibition at 100 µM in data set [8] worked out at 42.1%. Further, the 50% inhibitory concentration (IC50) in data set [5] was above 100 µM. In addition, in data set [6], the inhibition at 1 µM amounted to 37.6%.

As for `OC[C@H]1O[C@@H](Oc2ccc(O)cc2)[C@H](O)[C@@H](O)[C@@H]1O` [ARBUTIN], the inhibition at 30 µM in [7] stood at 20.4%. In data set [9], the inhibition at 1000 µM stood at 83.7%. The inhibition at 300 µM in data set [10] came out at 61.5%. Besides, the inhibition at 10 µM in [4] amounted to 10.6%. Further, the inhibition at 100 µM in data set [8] is 38.1%. Further, the half-inhibitory concentration (IC50) in data set [5] (setting [11]) came out at 174 µM.
